Results reported in ChEMBL document CHEMBL5724801, “EUbOPEN Chemogenomics Library - Multiplex” (2024).
“And” between values parts separate entries of the source, which are not always exact repeats. Identical values can stand only once.

Tested on: U2OS
Test: Multiplex assay against U2OS
Format: toxicity, cell-based
Settings: human
Outline: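 Values for tubulin, mitochondrial-mass and membrane-permeability phenotypes are per cents of cells with healthy nuclei. These cells were identified by CellPathfinder machine-learning gating of live cells that had been stained at seeding with Hoechst33342, BioTracker Green Microtubule Cytoskeleton Dye, MitoTracker Red and Annexin V Alexa Fluor 680 and imaged on a CQ1 microscope at 37°C and 5% CO2 after compound addition. The gating first set Hoechst high-intensity objects apart from normal cells, then split normal cells into healthy, pyknosed or fragmented nuclei, and pyknosed cells into mitotic or apoptotic.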

[1] = 12 h, 1 µM, compound concentration 1 uM
[2] = 12 h, 10 µM, compound concentration 10 uM
[3] = 24 h, 1 µM, compound concentration 1 uM
[4] = 24 h, 10 µM, compound concentration 10 uM
[5] = 48 h, 1 µM, compound concentration 1 uM
[6] = 48 h, 10 µM, compound concentration 10 uM

Cc1noc(-c2ccc(-c3ccc(CC(=O)O)cc3)cc2)c1NC(=O)O[C@H](C)c1ccccc1Cl
Population Apoptotic (%) [1]: 95% and 85% | Population Fragmented Nuclei (%) [1]: 21% and 19% | Population Healthy Nuclei (%) [1]: 69% and 74% | Population Hoechst High Intensity Objects (%) [1]: 4% and 0% | Population Membrane Permeable-Phenotype (%) [1]: 7% and 2% | Population Mitochondria Different-Phenotype (%) [1]: 5% and 2% | Population Mitotic Cells (%) [1]: 5% and 14% | Population Normal (%) [1]: 95% and 99% | Population Pyknosed Nuclei (%) [1]: 9% and 7% | Population Tubulin-Different-Phenotype (%) [1]: 4% | Total Cell Count [1]: 231 and 101 | Population Apoptotic (%) [2]: 78% and 71% | Population Fragmented Nuclei (%) [2]: 29% and 11% | Population Healthy Nuclei (%) [2]: 61% and 83% | Population Hoechst High Intensity Objects (%) [2]: 2% | Population Membrane Permeable-Phenotype (%) [2]: 11% and 6% | Population Mitochondria Different-Phenotype (%) [2]: 4% and 2% | Population Mitotic Cells (%) [2]: 21% and 28% | Population Normal (%) [2]: 97% | Population Pyknosed Nuclei (%) [2]: 9% and 5% | Population Tubulin-Different-Phenotype (%) [2]: 6% | Total Cell Count [2]: 242 and 138 | Population Apoptotic (%) [3]: 96% and 77% | Population Fragmented Nuclei (%) [3]: 19% and 15% | Population Healthy Nuclei (%) [3]: 70% and 77% | Population Hoechst High Intensity Objects (%) [3]: 2% and 0% | Population Membrane Permeable-Phenotype (%) [3]: 5% and 4% | Population Mitochondria Different-Phenotype (%) [3]: 4% and 3% | Population Normal (%) [3]: 97% and 99% | Population Pyknosed Nuclei (%) [3]: 9% and 7% | Population Tubulin-Different-Phenotype (%) [3]: 3% and 6% | Total Cell Count [3]: 277 and 125 | Population Apoptotic (%) [4]: 92% and 90% | Population Fragmented Nuclei (%) [4]: 24% and 12% | Population Healthy Nuclei (%) [4]: 65% and 80% | Population Hoechst High Intensity Objects (%) [4]: 1% and 2% | Population Membrane Permeable-Phenotype (%) [4]: 11% and 7% | Population Mitochondria Different-Phenotype (%) [4]: 2% | Population Mitotic Cells (%) [4]: 7% and 9% | Population Normal (%) [4]: 98% and 97% | Population Pyknosed Nuclei (%) [4]: 10% and 7% | Population Tubulin-Different-Phenotype (%) [4]: 5% and 4% | Total Cell Count [4]: 260 and 154 | Population Apoptotic (%) [5]: 97% and 86% | Population Fragmented Nuclei (%) [5]: 15% and 18% | Population Healthy Nuclei (%) [5]: 75% and 72% | Population Hoechst High Intensity Objects (%) [5]: 1% and 0% | Population Membrane Permeable-Phenotype (%) [5]: 6% | Population Mitochondria Different-Phenotype (%) [5]: 3% and 4% | Population Normal (%) [5]: 98% and 100% | Population Pyknosed Nuclei (%) [5]: 9% and 8% | Population Tubulin-Different-Phenotype (%) [5]: 3% and 4% | Total Cell Count [5]: 408 and 170 | Population Apoptotic (%) [6]: 92% and 85% | Population Fragmented Nuclei (%) [6]: 19% and 9% | Population Healthy Nuclei (%) [6]: 72% and 78% | Population Hoechst High Intensity Objects (%) [6]: 3% and 4% | Population Membrane Permeable-Phenotype (%) [6]: 7% and 6% | Population Mitochondria Different-Phenotype (%) [6]: 3% and 2% | Population Mitotic Cells (%) [6]: 7% and 14% | Population Normal (%) [6]: 96% and 95% | Population Pyknosed Nuclei (%) [6]: 8% and 11% | Population Tubulin-Different-Phenotype (%) [6]: 5% and 4% | Total Cell Count [6]: 344 and 241

C[C@@H]1CC(=O)Nc2cccc(-c3ccc4c(c3)c(-c3cnn(C)c3)nn4C)c2N1
Population Apoptotic (%) [1]: 92% and 88% | Population Fragmented Nuclei (%) [1]: 20% and 16% | Population Healthy Nuclei (%) [1]: 73% and 75% | Population Hoechst High Intensity Objects (%) [1]: 1% | Population Membrane Permeable-Phenotype (%) [1]: 7% and 5% | Population Mitochondria Different-Phenotype (%) [1]: 4% and 2% | Population Mitotic Cells (%) [1]: 7% and 11% | Population Normal (%) [1]: 98% | Population Pyknosed Nuclei (%) [1]: 6% and 7% | Population Tubulin-Different-Phenotype (%) [1]: 6% and 2% | Total Cell Count [1]: 233 and 116 | Population Apoptotic (%) [2]: 86% and 33% | Population Fragmented Nuclei (%) [2]: 29% and 21% | Population Healthy Nuclei (%) [2]: 58% and 74% | Population Hoechst High Intensity Objects (%) [2]: 2% and 1% | Population Membrane Permeable-Phenotype (%) [2]: 11% and 7% | Population Mitochondria Different-Phenotype (%) [2]: 11% and 7% | Population Normal (%) [2]: 97% and 98% | Population Pyknosed Nuclei (%) [2]: 12% and 4% | Population Tubulin-Different-Phenotype (%) [2]: 8% | Population Apoptotic (%) [3]: 95% and 100% | Population Fragmented Nuclei (%) [3]: 20% and 22% | Population Healthy Nuclei (%) [3]: 71% and 74% | Population Hoechst High Intensity Objects (%) [3]: 2% and 1% | Population Membrane Permeable-Phenotype (%) [3]: 5% and 1% | Population Mitochondria Different-Phenotype (%) [3]: 2% and 1% | Population Mitotic Cells (%) [3]: 4% and 0% | Population Normal (%) [3]: 97% and 98% | Population Pyknosed Nuclei (%) [3]: 7% and 4% | Population Tubulin-Different-Phenotype (%) [3]: 2% and 0% | Total Cell Count [3]: 294 and 152 | Population Apoptotic (%) [4]: 90% and 83% | Population Fragmented Nuclei (%) [4]: 24% and 15% | Population Healthy Nuclei (%) [4]: 63% and 78% | Population Hoechst High Intensity Objects (%) [4]: 4% and 1% | Population Membrane Permeable-Phenotype (%) [4]: 7% and 6% | Population Mitochondria Different-Phenotype (%) [4]: 6% and 1% | Population Mitotic Cells (%) [4]: 10% and 16% | Population Normal (%) [4]: 95% and 98% | Population Pyknosed Nuclei (%) [4]: 11% and 6% | Population Tubulin-Different-Phenotype (%) [4]: 3% and 4% | Total Cell Count [4]: 266 and 97 | Population Apoptotic (%) [5]: 100% | Population Fragmented Nuclei (%) [5]: 19% and 13% | Population Healthy Nuclei (%) [5]: 73% and 77% | Population Hoechst High Intensity Objects (%) [5]: 1% | Population Membrane Permeable-Phenotype (%) [5]: 4% and 2% | Population Mitochondria Different-Phenotype (%) [5]: 2% | Population Mitotic Cells (%) [5]: 0% | Population Normal (%) [5]: 98% | Population Pyknosed Nuclei (%) [5]: 6% and 8% | Population Tubulin-Different-Phenotype (%) [5]: 3% and 2% | Total Cell Count [5]: 437 and 224 | Population Apoptotic (%) [6]: 100% | Population Fragmented Nuclei (%) [6]: 28% and 23% | Population Healthy Nuclei (%) [6]: 65% and 71% | Population Hoechst High Intensity Objects (%) [6]: 3% and 4% | Population Membrane Permeable-Phenotype (%) [6]: 8% and 3% | Population Mitochondria Different-Phenotype (%) [6]: 3% and 0% | Population Mitotic Cells (%) [6]: 0% | Population Normal (%) [6]: 96% and 95% | Population Pyknosed Nuclei (%) [6]: 5% and 4% | Population Tubulin-Different-Phenotype (%) [6]: 5% and 3% | Total Cell Count [6]: 394 and 149
